Results from ChEMBL document CHEMBL1122046, “Quaternary heterocyclylamino beta-lactams: a generic alternative to the classical acylamino side chain” (1982).
In brackets after ≈: the same amount, converted by molar mass.

Legend:
Salmonella [1] = test: Inhibition zone diameter against aerobic organism Salmonella strain 826
Staphylococcus aureus [2] = test: Inhibition zone diameter against aerobic organism Staphylococcus aureus strain 2314
Streptococcus pyogenes [3] = test: Inhibition zone diameter against aerobic organism Streptococcus pyogenes strain 2874
Pseudomonas aeruginosa [4] = test: Inhibition zone diameter against aerobic organism Pseudomonas aeruginosa strain 3350
Serratia marcescens [5] = test: Inhibition zone diameter against aerobic organism Serratia marcescenes strain 2855
Klebsiella = test: Inhibition zone diameter against aerobic organism Klebsiella species strain 2921
Morganella morganii [6] = test: Disk zone diameter (25 ug/disk) against aerobic organism Morganella morganii strain 2834
Klebsiella pneumoniae [7] = test: Minimum inhibitory concentration against aerobic organism Klebsiella pneumoniae strain 2882; assay type: functional; conditions: Klebsiella pneumoniae; read-out: MIC
How it was run: (§1)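 Agar-dilution MIC in µg/mL against aerobic bacterial strains on tryptocase soy agar, with inoculum applied as spots. Most series used 10^5 cfu per spot, and a later series used 10^4 cfu per spot. In some tables, footnoted strains were instead tested on Mueller-Hinton or nutrient agar. β-Lactamase-producing strains are flagged.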

Escherichia coli = test: MIC against aerobic organism Escherichia coli strain 2891; assay type: functional; conditions: Escherichia coli; read-out: MIC
How it was run: as §1

Shigella sp. = test: (§2) Minimum inhibitory concentration against aerobic organism Shigella species strain 2880; assay type: functional
How it was run: as §1

Enterococcus faecalis [8] = test: Minimum inhibitory concentration against aerobic organisms Streptococcus faecalis strain 2864; assay type: functional
How it was run: as §1

Streptococcus pyogenes [9] = test: Minimum inhibitory concentration against aerobic organism Streptococcus pyogenes strain 3124; assay type: functional
How it was run: as §1

Enterobacter cloacae [10] = test: Minimum inhibitory concentration against aerobic organism Enterobacter cloacae 2646; assay type: functional
How it was run: as §1

Staphylococcus aureus [11] = test: Minimum inhibitory concentration against aerobic organism Staphylococcus aureus strain 2868; assay type: functional; conditions: Staphylococcus aureus; read-out: MIC
How it was run: as §1

[12] = Minimum inhibitory concentration against aerobic organism Salmonella schottmuelleri strain 2837; assay type: functional; conditions: Salmonella; read-out: MIC
How it was run: as §1

Staphylococcus aureus [13] = test: Inhibition zone diameter against aerobic organism Staphylococcus aureus strain 2314; remark: listed apart in the source
[14] = Minimum inhibitory concentration against aerobic organism Salmonella schottmuelleri 2837; assay type: functional
How it was run: as §1

Klebsiella aerogenes [15] = test: Minimum inhibitory concentration against aerobic organism Enterobacter aerogenes strain 2828; assay type: functional
How it was run: as §1

Proteus vulgaris = test: Minimum inhibitory concentration against aerobic organism Proteus vulgaris strain 2829; assay type: functional; conditions: Proteus vulgaris; read-out: MIC
How it was run: as §1

Enterococcus faecalis [16] = test: Minimum inhibitory concentration against aerobic organism Streptococcus faecalis strain 2864; assay type: functional
How it was run: as §1

Klebsiella pneumoniae [17] = test: Minimum inhibitory concentration against aerobic organism Klebsiella pneumoniae strain 4005; assay type: functional
How it was run: as §1

Salmonella [18] = test: Minimum inhibitory concentration against aerobic organism Salmonella strain 3860
Proteus mirabilis = test: Minimum inhibitory concentration against aerobic organism Proteus mirabilis strain 2830; assay type: functional; conditions: Proteus mirabilis; read-out: MIC
How it was run: as §1

Morganella morganii [19] = test: Minimum inhibitory concentration against aerobic organism Morganella morganii strain 2833; assay type: functional; conditions: Morganella morganii; read-out: MIC
How it was run: as §1

Pseudomonas aeruginosa [20] = test: Minimum inhibitory concentration against aerobic organism Pseudomonas aeruginosa strain 2835; assay type: functional
How it was run: as §1

Enterobacter cloacae [21] = test: Minimum inhibitory concentration against aerobic organism Enterobacter cloacae strain 2646; assay type: functional; conditions: Enterobacter cloacae; read-out: MIC
How it was run: as §1

Staphylococcus aureus [22] = test: Minimum inhibitory concentration against aerobic organism Staphylococcus aureus strain 2865; assay type: functional
How it was run: as §1

Morganella morganii [23] = test: Minimum inhibitory concentration against aerobic organism Morganella morganii strain 2833
Klebsiella aerogenes [24] = test: Minimum inhibitory concentration against aerobic organism Enterobacter aerogenes strain 2906; assay type: functional; conditions: Klebsiella aerogenes; read-out: MIC
How it was run: as §1

Shigella = test: as §2; assay type: functional; conditions: Shigella; read-out: MIC
How it was run: as §1

Serratia marcescens [25] = test: Minimum inhibitory concentration against aerobic organism Serratia marcescens strain 2852; assay type: functional; conditions: Serratia marcescens; read-out: MIC
How it was run: as §1

Enterococcus faecalis [26] = test: Minimum inhibitory concentration against aerobic organism Streptococcus faecalis strain 2864
[27] = Streptococcus pyogenes, read-out: MIC

Compound | zone diameter (Salmonella [1]) | zone diameter (Streptococcus pyogenes [3]) | zone diameter (Pseudomonas aeruginosa [4]) | zone diameter (Serratia marcescens [5]) | zone diameter (Klebsiella) | zone diameter (Morganella morganii [6]) | MIC (Klebsiella pneumoniae [7]) | MIC (Escherichia coli) | MIC (Staphylococcus aureus [11]) | other results
CC(=O)NCCSC1=C(C(=O)O)N2C(=O)[C@H](C(C)O)[C@H]2C1 (stereo partly specified) | 30.5 mm | 37 mm | 10 mm | 28 mm | 28 mm | 28.5 mm | – | – | – | zone diameter (Staphylococcus aureus [2]): 39 mm
CC(O)[C@H]1C(=O)N2C(C(=O)[O-])=C(SCCNc3cc[n+](Cc4ccccc4)cc3)C[C@H]12 (stereo partly specified) | 26 mm | 35.2 mm | 11.2 mm | 25 mm | 24 mm | 26.5 mm | – | – | – | zone diameter (Staphylococcus aureus [2]): 36 mm
CC1(C)S[C@@H]2[C@H](NC(=O)[C@H](N)c3ccccc3)C(=O)N2[C@H]1C(=O)O [AMPICILLIN] | – | – | – | – | – | – | 50 µg/mL (≈ 143 µM) | > 100 µg/mL | 25 µg/mL (≈ 71.5 µM) | MIC (Shigella sp.): 6.25 µg/mL (≈ 17.9 µM); MIC (Enterococcus faecalis [8]): 6.25 µg/mL (≈ 17.9 µM); MIC (Streptococcus pyogenes [9]): < 0.09 µg/mL; MIC (Enterobacter cloacae [10]): > 100 µg/mL; MIC [12]: 1.56 µg/mL (≈ 4.46 µM)
CC(O)[C@H]1C(=O)N2C(C(=O)O)=C(SCCNC3=NCCC3)C[C@H]12 (stereo partly specified) | 28 mm | 40 mm | 25.5 mm | 25.5 mm | 24 mm | – | – | – | – | zone diameter (Staphylococcus aureus [13]): 38 mm
C[C@@H](O)[C@H]1C(=O)N2C(C(=O)O)=C(SCCNC=N)C[C@H]12 [IMIPENEM ANHYDROUS] | 29.5 mm | 43 mm | 31 mm | 24.5 mm | 26.5 mm | 27 mm | – | – | – | zone diameter (Staphylococcus aureus [2]): 42 mm
CC(O)[C@H]1C(=O)N2C(C(=O)[O-])=C(SCCNc3cc[n+](C)cc3)C[C@H]12 (stereo partly specified) | 28 mm | 37.5 mm | 24.5 mm | 26.5 mm | 27 mm | 26 mm | – | – | – | zone diameter (Staphylococcus aureus [13]): 42 mm
CC1(C)S[C@@H]2[C@H](NC(=O)Cc3ccccc3)C(=O)N2[C@H]1C(=O)O [PENICILLIN G] | – | – | – | – | – | – | 25 µg/mL (≈ 74.8 µM) | > 100 µg/mL | 12.5 µg/mL (≈ 37.4 µM) | MIC [14]: 3.12 µg/mL (≈ 9.33 µM); MIC (Shigella sp.): 6.25 µg/mL (≈ 18.7 µM); MIC (Enterococcus faecalis [8]): 1.56 µg/mL (≈ 4.67 µM); MIC (Streptococcus pyogenes [9]; [27]): < 0.39 µg/mL; MIC (Enterobacter cloacae [10]): > 100 µg/mL
CC(O)[C@H]1C(=O)N2C(C(=O)[O-])=C(SCCNc3cccc[n+]3C)C[C@H]12 (stereo partly specified) | 27.5 mm | 37 mm | 17.5 mm | 26 mm | 26 mm | 27 mm | – | – | – | zone diameter (Staphylococcus aureus [13]): 42.5 mm
Cc1nnc(SCC2=C(C(=O)[O-])N3C(=O)[C@@H](Nc4cc[n+](Cc5ccccc5)cc4)[C@H]3SC2)s1 | – | – | – | – | – | – | – | < 0.06 µg/mL | 2 µg/mL (≈ 3.91 µM) | MIC (Klebsiella aerogenes [15]): 16 µg/mL (≈ 31.3 µM); MIC (Proteus vulgaris): 0.25 µg/mL (≈ 0.489 µM); MIC (Enterococcus faecalis [16]): 64 µg/mL (≈ 125 µM); MIC (Klebsiella pneumoniae [17]): 16 µg/mL (≈ 31.3 µM); MIC (Salmonella [18]): 0.125 µg/mL (≈ 0.244 µM); MIC (Proteus mirabilis): 128 µg/mL (≈ 250 µM); MIC (Morganella morganii [19]): 128 µg/mL (≈ 250 µM); MIC (Pseudomonas aeruginosa [20]): > 128 µg/mL; MIC (Enterobacter cloacae [21]): 0.125 µg/mL (≈ 0.244 µM); MIC (Staphylococcus aureus [22]): 0.25 µg/mL (≈ 0.489 µM)
CCOC(=O)C[n+]1ccc(N[C@@H]2C(=O)N3C(C(=O)[O-])=C(CSc4nnnn4C)CS[C@H]23)cc1 | – | – | – | – | – | – | 4 µg/mL (≈ 8.14 µM) | 2 µg/mL (≈ 4.07 µM) | 16 µg/mL (≈ 32.5 µM) | MIC (Morganella morganii [23]): > 128 µg/mL; MIC (Klebsiella aerogenes [24]): 32 µg/mL (≈ 65.1 µM); MIC (Proteus vulgaris): < 0.5 µg/mL; MIC (Shigella): < 0.5 µg/mL; MIC (Serratia marcescens [25]): > 128 µg/mL; MIC (Enterococcus faecalis [16]): > 128 µg/mL; MIC (Streptococcus pyogenes [9]; [27]): < 0.5 µg/mL; MIC (Proteus mirabilis): 128 µg/mL (≈ 260 µM); MIC (Pseudomonas aeruginosa [20]): > 128 µg/mL; MIC (Enterobacter cloacae [21]): 16 µg/mL (≈ 32.5 µM); MIC [12]: 2 µg/mL (≈ 4.07 µM)
C[n+]1ccc(NC2C(=O)N3C2SC(C)(C)[C@@H]3C(=O)[O-])cc1 (stereo partly specified) | – | – | – | – | – | – | 100 µg/mL (≈ 325 µM) | 50 µg/mL (≈ 163 µM) | > 100 µg/mL | MIC (Shigella): 12.5 µg/mL (≈ 40.7 µM); MIC (Enterococcus faecalis [26]): > 100 µg/mL; MIC (Streptococcus pyogenes [9]; [27]): 1.56 µg/mL (≈ 5.08 µM); MIC (Enterobacter cloacae [21]): > 100 µg/mL; MIC [12]: 0.78 µg/mL (≈ 2.54 µM)
